The record followed here is ChEMBL document CHEMBL4177542, “A New Combination of a Pleuromutilin Derivative and Doxycycline for Treatment of Multidrug-Resistant Acinetobacter baumannii” (J Med Chem, 2017).

For series [1], the system named is Acinetobacter baumannii. The series is described as follows: Growth inhibition of multidrug-resistant Acinetobacter baumannii ATCC BAA 18002 after 48 hrs by resazurin dye based broth microdilution method. The class given is functional. As to conditions: ATCC BAA 18002, 48 h. In outline: (§1)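 Broth microdilution in tryptic soy broth. Mid-log cultures (OD600 0.5) treated with serial dilutions from a DMSO stock (1 mg per 100 μL) for 48 h at 37 °C. Resazurin (stock 0.02%) then added for 1 h at 37 °C. MIC is the lowest concentration staying blue; MBC is blue retained over 4 h (99.9% kill), with CFU plating when needed.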

Series [2] relates to Acinetobacter baumannii. As to the kind of experiment: Synergistic antibacterial activity against Acinetobacter baumannii ATCC 19606 at 2:1 compound to doxycycline ratio after 48 hrs by resazurin dye based microdilution broth checkerboard method. The class given is functional. The conditions noted are these: ATCC 19606 = CIP 70.34 = JCM 6841, 48 h. In outline:
(§2)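 Checkerboard broth microdilution of drug pairs in tryptic soy broth on mid-log cultures (OD 0.5), 48 h at 37 °C. Growth read by resazurin (pink growth, blue no growth). MBC is blue retained over 4 h, CFU plating where needed. ΣFIC = C_A/MIC_A + C_B/MIC_B, taken at the growth/no-growth interface wells; ΣFIC <0.5 counts as synergy.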

For series [3], the system named is Acinetobacter baumannii. The series is described as follows: Synergistic antibacterial activity against multidrug-resistant Acinetobacter baumannii ATCC […] at 35:1 compound to doxycycline ratio after 48 hrs by resazurin dye based microdilution broth checkerboard method. The class given is functional. The conditions noted are these: ATCC BAA 18002, 48 h. In outline: (§3)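 Microdilution broth checkerboard of the compound combined with doxycycline, using the resazurin broth method (48 h, 37 °C, blue = no growth). ΣFIC = C_A/MIC_A + C_B/MIC_B, taken at the growth–no growth interface wells; ΣFIC below 0.5 is scored as synergy. MBC for the fixed-ratio combinations read as the 4 h resazurin endpoint.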

Series [4] deals with Klebsiella pneumoniae. The series is described as follows: Synergistic antibacterial activity against Klebsiella pneumoniae ATCC 8047 at 60:1 compound to doxycycline ratio after 48 hrs by resazurin dye based microdilution broth checkerboard method. The class given is functional. The conditions noted are these: ATCC 8047, 48 h. In outline:
as §2

In series [5] the test system is Klebsiella pneumoniae. The series is described as follows: Synergistic bactericidal activity against Klebsiella pneumoniae ATCC 8047 at 35:1 compound to doxycycline ratio after 48 hrs by resazurin dye based microdilution broth checkerboard method. The conditions noted are these: ATCC 8047, 48 h, read-out: MBC99.9. The class given is functional. The procedure, abridged:
as §3

The subject of series [6] is Klebsiella pneumoniae. As to the kind of experiment: Synergistic bactericidal activity against Klebsiella pneumoniae ATCC 8047 at 2:1 compound to doxycycline ratio after 48 hrs by resazurin dye based microdilution broth checkerboard method. It is filed as functional. The conditions noted are these: ATCC 8047, 48 h, read-out: MBC99.9. In outline: as §2
Series [7] has as its system Klebsiella pneumoniae. As to the kind of experiment: Growth inhibition of Klebsiella pneumoniae ATCC 8047 after 48 hrs by resazurin dye based microdilution method. The class given is functional. The conditions noted are these: ATCC 8047, 48 h. In outline: as §1
Series [8] deals with Escherichia coli. As to the kind of experiment: Synergistic bactericidal activity against Escherichia coli ATCC 10798 at 35:1 compound to doxycycline ratio after 48 hrs by resazurin dye based microdilution broth checkerboard method. The class given is functional. As to conditions: ATCC 10798, 48 h, read-out: MBC99.9. The procedure, abridged:
as §2

Series [9] has as its system Escherichia coli. As to the kind of experiment: Synergistic bactericidal activity against Escherichia coli ATCC 10798 at 2:1 compound to doxycycline ratio after 48 hrs by resazurin dye based microdilution broth checkerboard method. As to conditions: ATCC 10798, 48 h, read-out: MBC99.9. It is filed as functional. In outline: as §2
The test system of series [10] is Escherichia coli. As to the kind of experiment: Growth inhibition of Escherichia coli ATCC 10798 after 48 hrs by resazurin dye based microdilution method. It is filed as functional. The conditions noted are these: ATCC 10798, 48 h. In outline: as §1
The test system of series [11] is Pseudomonas aeruginosa. As to the kind of experiment: Synergistic bactericidal activity against Pseudomonas aeruginosa ATCC 27853 at 60:1 compound to doxycycline ratio after 48 hrs by resazurin dye based microdilution broth checkerboard method. The class given is functional. As to conditions: ATCC 27853, 48 h, read-out: MBC99.9. In outline: as §2
The test system of series [12] is Pseudomonas aeruginosa. The series is described as follows: Synergistic antibacterial activity against Pseudomonas aeruginosa ATCC 27853 at 35:1 compound to doxycycline ratio after 48 hrs by resazurin dye based microdilution broth checkerboard method. It is filed as functional. As to conditions: ATCC 27853, 48 h. The procedure, abridged: as §3
Series [13] has as its system Pseudomonas aeruginosa. The series is described as follows: Synergistic bactericidal activity against Pseudomonas aeruginosa ATCC 27853 at 35:1 compound to doxycycline ratio after 48 hrs by resazurin dye based microdilution broth checkerboard method. The conditions noted are these: ATCC 27853, 48 h, read-out: MBC99.9. It is filed as functional. The procedure, abridged: as §2

Series [14] concerns Pseudomonas aeruginosa. As to the kind of experiment: Bactericidal activity against Pseudomonas aeruginosa ATCC 27853 after 48 hrs by resazurin dye based microdilution method. The class given is functional. The conditions noted are these: ATCC 27853, 48 h, read-out: MBC99.9. The procedure, abridged: as §1
The subject of the next series is Staphylococcus aureus. The series is described as follows: Synergistic antibacterial activity against Staphylococcus aureus ATCC 25923 at 2:1 compound to doxycycline ratio after 48 hrs by resazurin dye based microdilution broth checkerboard method. As to conditions: ATCC 25923, 48 h. It is filed as functional. In outline:
as §2

Series [15] has as its system Mycobacterium tuberculosis. As to the kind of experiment: Bactericidal activity against Mycobacterium tuberculosis H37Rv after 48 hrs by resazurin dye based microdilution method. The class given is functional. As to conditions: read-out: MBC99.9.
Series [16] relates to Acinetobacter baumannii. As to the kind of experiment: Potentiation of doxycycline-induced antimicrobial activity against Acinetobacter baumannii ATCC 19606 at 0.2 ug/ml in presence of 0.025 ug/ml doxycycline by microdilution broth checkerboard method. The class given is functional, ATCC 19606 = CIP 70.34 = JCM 6841. In outline:
(§4)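 A. baumannii ATCC 19606 in a broth microdilution checkerboard with doxycycline, 96 concentration combinations. ΣFIC = C_A/MIC_A + C_B/MIC_B, taken for wells at the growth/no-growth interface; ΣFIC <0.5 counts as synergy.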

Series [17] deals with Acinetobacter baumannii. The series is described as follows: Potentiation of doxycycline-induced antimicrobial activity against Acinetobacter baumannii ATCC 19606 at 1.56 ug/ml in presence of 0.025 ug/ml doxycycline by microdilution broth checkerboard method. It is filed as functional, ATCC 19606 = CIP 70.34 = JCM 6841. The procedure, abridged:
as §4

In series [18] the test system is Acinetobacter baumannii. The series is described as follows: Potentiation of doxycycline-induced antimicrobial activity against Acinetobacter baumannii ATCC 19606 at 0.40 ug/ml in presence of 0.05 ug/ml doxycycline by microdilution broth checkerboard method. It is filed as functional, ATCC 19606 = CIP 70.34 = JCM 6841. The procedure, abridged:
as §4

Series [19] can be described thus: Half life in Sprague-Dawley rat liver microsomes at 500 ng/ml by LC/MS analysis. The class given is ADME, microsome. The procedure, abridged: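 Pooled Sprague-Dawley rat liver microsomes at 1 mg/mL protein in 100 mM phosphate, pH 7.4. Compound at 500 ng/mL final; verapamil as positive control. Pre-equilibrated 5 min at 37 °C, then 1 mM NADPH added. Triplicate samples at 0, 5, 10, 20, 30, 45 and 60 min, quenched in 4 volumes of cold methanol, analysed by LC-MS.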

Series [20] concerns Acinetobacter baumannii. As to the kind of experiment: Synergistic antibacterial activity against Acinetobacter baumannii ATCC 19606 infected in C57BL/6 mouse assessed as survival rate at compound to doxycycline ratio of 35:1 at 4 mg/kg, ip administered as single dose measured for 5 days (reference value: <20%). It is filed as functional. The conditions noted are these: ATCC 19606 = CIP 70.34 = JCM 6841, ip, 120 h. In outline:
(§5)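 C57BL/6 mice (n = 5 per group; 4 untreated controls) infected intraperitoneally with A. baumannii ATCC19606 grown at 37 °C and collected by centrifugation, at a dose giving 75% death. Single intraperitoneal dose (2 to 60 mg/kg) given 1 h after infection. Mice monitored for 5 days, with death as the end point; survival rate recorded.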

Series [21] is described as follows: Solubility of the compound in water at 10 mg after 24 hrs by HPLC based shake flask method. It is filed as physicochemical.
Series [22] relates to Acinetobacter baumannii. As to the kind of experiment: Antibacterial activity against Acinetobacter baumannii ATCC 19606 infected in C57BL/6 mouse assessed as survival rate at 4 mg/kg, ip administered as single dose measured for 5 days (reference value: <20%). The conditions noted are these: ATCC 19606 = CIP 70.34 = JCM 6841, ip, 120 h. It is filed as functional. In outline: as §5

Converted amounts (≈) assume the structure as drawn. A value given as a limit tells only on which side of the number the result lay.

Consider `C=C[C@]1(C)C[C@@H](OC(=O)CSC(C)(C)CNC(=O)[C@H](N)C(C)C)[C@]2(C)[C@H](C)CC[C@]3(CC[C@@H](O)[C@H]32)[C@@H](C)[C@@H]1O`, for which the MIC against Acinetobacter baumannii [1] is 6.25 µg/mL (≈ 11 µM); in the series on Acinetobacter baumannii [2], 0.5 µg/mL; in the series on Acinetobacter baumannii [3] it was 1.56 µg/mL; with Klebsiella pneumoniae [4] it was 1.56 µg/mL; in the series on Klebsiella pneumoniae [7], less than 6.25 µg/mL; with Escherichia coli [10], 3.13 µg/mL (≈ 5.52 µM). Also, the MIC in the series with Pseudomonas aeruginosa [12] and in the series with Staphylococcus aureus was 12.5 µg/mL each time. The MBC was 1.56 µg/mL in the series on Klebsiella pneumoniae [5]; 1.56 µg/mL in the series on Klebsiella pneumoniae [6]; 1.56 µg/mL in the series on Escherichia coli [8]; 1.56 µg/mL in the series on Escherichia coli [9]; 25 µg/mL in the series on Pseudomonas aeruginosa [11]; 25 µg/mL in the series with Pseudomonas aeruginosa [13]. Moreover, the MBC with Pseudomonas aeruginosa [14] was greater than 25 µg/mL; in [15], 6.25 µg/mL (≈ 11 µM). Further, the figures for the “fractional inhibitory concentration index (FICI)” value with Acinetobacter baumannii [16], in the series on Acinetobacter baumannii [17] and in the series on Acinetobacter baumannii [18] were 0.16, 0.38 and 0.31, respectively. Besides, the t1/2 in [19] was greater than 1 h. Further, the survival at 4 mg/kg with Acinetobacter baumannii [20] was determined as 100%; in the series on Acinetobacter baumannii [22], 80%. Besides, in series [21], the solubility entry is on record as “Soluble”.
